Experimental data published in ChEMBL document CHEMBL1148785, “Second generation tetrahydroquinoline-based protein farnesyltransferase inhibitors as antimalarials” (J Med Chem, 2007).

Experiments:
[1] = tested on: Plasmodium falciparum; experiment: Inhibition of Plasmodium falciparum protein farnesyltransferase at 5 nM by scintillation proximity assay
[2] = tested on: Plasmodium falciparum; experiment: Antimalarial activity against Plasmodium falciparum K1; format: functional; conditions: Plasmodium falciparum, K1; read-out: ED50 (the source's name)
Outline: (§1)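 Asynchronous culture in type A+ erythrocytes at 0.5% parasitemia and 0.5% hematocrit, grown in RPMI-1640 with 20% heat-inactivated human A+ plasma. Compound was serially diluted from a top final 5 µM, with DMSO vehicle as 100% growth. Plates ran 48 h at 37 °C under 5% CO2/5% O2/90% N2, then [3H]-hypoxanthine (0.3 µCi) for 24 h. Filter-harvested counts were corrected for the uninfected-RBC background. ED50 by linear regression; duplicates averaged.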

[3] = tested on: Plasmodium falciparum; experiment: Inhibition of Plasmodium falciparum protein farnesyltransferase at 0.5 nM by scintillation proximity assay
[4] = tested on: Plasmodium falciparum; experiment: Antimalarial activity against Plasmodium falciparum 3D7; format: functional; conditions: Plasmodium falciparum, 3D7; read-out: ED50 (the source's name); outline: as §1
[5] = tested on: Plasmodium falciparum; experiment: Inhibition of Plasmodium falciparum protein farnesyltransferase at 50 nM by scintillation proximity assay

Row | SMILES | inhibition [1] | EC50 [2] | inhibition [3] | EC50 [4] | inhibition [5]
1 | Cn1cncc1CN1CC(N(CC2CCN(S(=O)(=O)c3ccccc3)CC2)S(=O)(=O)c2ccccn2)Cc2cc(C#N)ccc21 (stereo not given) | 7% | 280 nM | 67% | 275 nM | 96%
2 | COC(=O)N1CCC(CN(C2Cc3cc(C#N)ccc3N(Cc3cncn3C)C2)S(=O)(=O)c2ccc(NC(C)=O)cc2)CC1 (stereo not given) | 6% | 2000 nM | 0% | 1800 nM | 65%
3 | Cn1cncc1CN1CC(N(Cc2ccccc2F)C(=O)C2CC2)Cc2cc(C#N)ccc21 (stereo not given) | 0% | 2000 nM | 0% | 950 nM | 33%
4 | CN(C1Cc2cc(-c3ccccc3)ccc2N(Cc2cn(C)cn2)C1)S(=O)(=O)c1cn(C)cn1 (stereo not given) | 38% | > 5000 nM | 10% | > 5000 nM | 88%
5 | Cn1cnc(S(=O)(=O)N(Cc2ccc(C(F)(F)F)o2)C2Cc3cc(C#N)ccc3N(Cc3cncn3C)C2)c1 (stereo not given) | 96% | 75 nM | 54% | 78 nM | 97%
6 | Cn1cnc(S(=O)(=O)N(Cc2ccccn2)C2Cc3cc(C#N)ccc3N(Cc3cncn3C)C2)c1 (stereo not given) | 96% | 36 nM | 25% | 10 nM | 98%
7 | Cc1c(S(=O)(=O)N(Cc2ccc(S(C)(=O)=O)cc2)C2Cc3cc(C#N)ccc3N(Cc3cncn3C)C2)ncn1C (stereo not given) | 70% | 450 nM | 23% | 320 nM | 92%
8 | CSCCC(=O)N(Cc1ccccc1F)C1Cc2cc(C#N)ccc2N(Cc2cncn2C)C1 (stereo not given) | 9% | 450 nM | 0% | 270 nM | 52%
9 | Cn1cncc1CN1CC(N(Cc2ccccc2F)S(=O)(=O)c2cccc3nsnc23)Cc2cc(C#N)ccc21 (stereo not given) | 28% | 1000 nM | 4% | 700 nM | 74%
10 | Cn1cnc(S(=O)(=O)N(CCc2ccc(F)cc2)C2Cc3cc(C#N)ccc3N(Cc3cncn3C)C2)c1 (stereo not given) | 95% | 65 nM | 42% | 50 nM | 100%
11 | COC(=O)N1CCC(CN(C2Cc3cc(C#N)ccc3N(Cc3cncn3C)C2)S(=O)(=O)c2ccccc2)CC1 (stereo not given) | 93% | 70 nM | 43% | 50 nM | 98%
12 | Cn1cncc1CN1CC(N(Cc2ccccc2F)S(=O)(=O)c2ccccc2)Cc2cc(C#N)ccc21 (stereo not given) | 44% | 750 nM | 10% | 730 nM | 86%
13 | COC(=O)NCCCN(C1Cc2cc(C#N)ccc2N(Cc2cncn2C)C1)S(=O)(=O)c1ccccn1 (stereo not given) | 77% | 100 nM | 28% | 100 nM | 96%
14 | COC(=O)N1CCC(CN(C2Cc3cc(C#N)ccc3N(Cc3cncn3C)C2)S(=O)(=O)c2cccc(F)c2)CC1 (stereo not given) | 86% | 150 nM | 39% | 90 nM | 93%
15 | Cn1cnc(CN2CC(NS(=O)(=O)c3ccccn3)Cc3cc(-c4ccccc4)ccc32)c1 (stereo not given) | 14% | > 5000 nM | 11% | > 5000 nM | 19%
16 | CCCS(=O)(=O)N(CC1CCN(C(=O)OC)CC1)C1Cc2cc(C#N)ccc2N(Cc2cncn2C)C1 (stereo not given) | 22% | 1800 nM | 1% | 1100 nM | 55%
17 | CCN(CCCCN(C1Cc2cc(C#N)ccc2N(Cc2cncn2C)C1)S(=O)(=O)c1ccccn1)C(=O)OC(C)(C)C (stereo not given) | 52% | 2600 nM | 6% | 1250 nM | 92%
18 | Cn1cnc(S(=O)(=O)N(Cc2ccc(-n3cccc3)cc2)C2Cc3cc(C#N)ccc3N(Cc3cncn3C)C2)c1 (stereo not given) | 90% | 65 nM | 9% | 68 nM | 99%
19 | COC(=O)N1CCC(CN(C2Cc3cc(C#N)ccc3N(Cc3cncn3C)C2)S(=O)(=O)c2ccc3oc(=O)ccc3c2)CC1 (stereo not given) | 21% | > 5000 nM | 2% | > 5000 nM | 68%
20 | COC(=O)N1CCC(CN(C2Cc3cc(C#N)ccc3N(Cc3cncn3C)C2)S(=O)(=O)c2cccc3cccnc23)CC1 (stereo not given) | 80% | 400 nM | 24% | 260 nM | 95%
21 | Cn1cncc1CN1CC(N(Cc2ccc(S(C)(=O)=O)cc2)S(=O)(=O)c2ccccc2Cl)Cc2cc(C#N)ccc21 (stereo not given) | 87% | 800 nM | 16% | 400 nM | 99%
